Dynein cargo inh: inhibitors of GR-EGFP nuclear translocation, primary screen, dynein cargo transport inhibitor project, imaging, high-content, 3617.4 mouse cells. test concentration mostly 20 µM; stimulated with dexamethasone, 1 µM; hits give low values. z-score, hits read low. hit rate 0.47% among 220,000;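 active = plate z-score of nuclear minus cytoplasmic receptor signal below a set negative limit, without overly bright fluorescence or cell loss, cut at about -3.5 in these data, passing the limit was not always enough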;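 note: z-score of nuclear minus cytoplasmic ring GR-EGFP intensity difference per well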
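Buffer or medium: tet-free medium with charcoal-stripped serum / Also added: dexamethasone agonist, 1.0 µM final, for 30 min / Timing: induction 48 h, compound 1 h, agonist 30 min / Measured by: high-content fluorescence imaging after fixation / Read-out: nuclear-to-cytoplasmic GR-EGFP distribution per well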
TNF death inh: inhibitors of TNF-alpha triggered necroptosis, primary screen, cell-based, Jurkat FADD-/-, single concentration; AID 463075, 2010; Jurkat FADD-/- TNF necroptosis rescue, ATP luminescence, 24 h; 0 = TNF only, 100 = no-TNF cells; hit rate 0.068% among 220,000; activation (protection from cell death), % at 10 µM;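 active = activation, meaning protection from cell death, of at least 50% relative to plate controls; inactive = activation below 50%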;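 note: necroptosis triggered by 40 ng/mL TNF-alpha added together with compound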
Autophagy mod: autophagy modulators in MEF cells, primary screen, imaging, high-content, MEF GFP-LC3; hit rate 0.98% among 190,000; calls only at 10 µM (by protocol); MEF GFP-LC3 puncta imaging; test concentration mostly 10 µM;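 active = percentage of spot-positive cells more than 3 SD above its plate mean, without a fluorescence outlier flag or 80% toxicity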
L929 necroptosis: inhibitors of zVAD-triggered necroptosis, primary screen, L929 cells; viability rescue, % at 10 µM; L929 zVAD necroptosis rescue, ATP luminescence, 24 h; with zVAD 60 µM; hit rate 0.38% among 220,000;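 active = activation, scaled between plate controls, above about 75%, limit read from the data; inactive = activation under that limit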
MDM2 E3 inh: MDM2-luciferase reporter signal enhancers, primary screen, MDM2 E3 ligase inhibitor project, cell-based, luminescence, 1536-well; signal enhancement, % at 5 µM; E3 ubiquitin-protein ligase Mdm2 (Homo sapiens), Q00987; cell-based MDM2 ubiquitination luciferase reporter, 2 h; 0 = plate control, 100 = twice control, blank-subtracted; hit rate 0.11% among 210,000;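 active = signal enhancement of 30% or more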;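 note: luminescence tracks abundance of the self-degrading MDM2-luciferase fusion protein; higher signal means inhibition of MDM2 E3 ligase activity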
Target sequence (Q00987 whole entry, looked up, the tested form may be a part): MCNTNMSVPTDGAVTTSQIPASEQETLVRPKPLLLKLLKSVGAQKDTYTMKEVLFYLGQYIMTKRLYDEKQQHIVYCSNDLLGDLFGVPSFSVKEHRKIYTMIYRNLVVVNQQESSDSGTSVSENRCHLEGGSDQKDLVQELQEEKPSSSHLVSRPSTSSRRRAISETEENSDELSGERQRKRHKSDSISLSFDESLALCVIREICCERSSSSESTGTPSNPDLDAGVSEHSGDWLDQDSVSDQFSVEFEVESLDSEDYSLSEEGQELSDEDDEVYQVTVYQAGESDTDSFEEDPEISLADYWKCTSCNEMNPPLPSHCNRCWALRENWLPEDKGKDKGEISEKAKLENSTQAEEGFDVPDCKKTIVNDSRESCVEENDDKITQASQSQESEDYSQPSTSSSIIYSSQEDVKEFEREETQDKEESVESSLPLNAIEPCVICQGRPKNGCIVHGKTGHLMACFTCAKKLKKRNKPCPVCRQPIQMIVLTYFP
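Timing – 2 h compound exposure at 37 °C · Assay system – mammalian cells stably expressing self-ubiquitinating, self-degrading MDM2 E3–luciferase fusion · Amount – 2000 cells seeded into each well · Measure – % luminescence enhancement versus blank-corrected plate control mean · Measured by – SteadyLite luminescence, 15 min reagent step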
Hck-Nef inh: inhibitors of Nef-activated human Hck kinase, primary screen, biochemical, Z-Lyte FRET, 384-well, Hck-YEEI; inhibition, % at 20 µM; Recombinant Hck-YEEI plus Nef, Z-Lyte FRET kinase assay; hit rate 0.68% among 220,000; AID 463187, 2010;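 active = Hck-Nef kinase inhibition above about 50%, limit read from the data; inactive = inhibition below that limit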
Hits are given with their value; . = inactive; / = not tested or not shown; + = active, no number. Shown are actives, neighbours in structure and some others; about 2.4% of the full set was active somewhere.

SMILES	Dynein cargo inh	TNF death inh	Autophagy mod	L929 necroptosis	MDM2 E3 inh	Hck-Nef inh
CC1CC(C)CN(C(=O)CSc2nnc(-c3ccc(Cl)cc3)o2)C1 (configuration not stated)	.	.	.	83	.	.
CCCCc1cc(=O)oc2c(CN3CCCC3)c(O)c(Cl)cc12	.	.	.	.	.	152.9
Cc1ccc(CNc2ccc3c(c2)OCO3)c(C)c1	.	.	+	.	.	.
COc1ccc(CNC(=O)CS(=O)Cc2nc(-c3ccc(C)cc3)oc2C)cc1 (configuration not stated)	.	.	.	.	.	.
Cc1ccccc1C(=O)/C=C1/SCC(=O)N1C	.	.	.	.	.	.
O=C(Cn1cnc2ccc(Cl)cc2c1=O)c1cccs1	.	67	.	.	.	.
Cc1ccnc(Sc2ncccc2[N+](=O)[O-])n1	.	.	.	.	.	.
C=CCOC(=O)C1=C(C)NC(SCC(=O)Nc2nccs2)=C(C#N)C1c1ccc(Cl)cc1 (configuration not stated)	.	.	.	.	.	.
C/C(=N/NC(N)=S)c1cc2ccc(O)cc2oc1=O	.	.	/	.	.	187
O=C(/C=C/c1cccc(Br)c1)NCc1ccncc1	.	.	.	.	.	.
Cc1cccc(NC(=O)CN2C(=O)S/C(=C\c3ccc(O)c([N+](=O)[O-])c3)C2=O)c1	.	.	.	.	.	61
Cc1ccc2nc3c(c(C(=O)OCC(=O)NC4CCS(=O)(=O)C4)c2c1)CCCC3 (configuration not stated)	.	.	.	.	.	.
Cc1ccc(OCC(=O)N(C)Cc2ccccc2)c([N+](=O)[O-])n1	.	.	.	.	.	.
C=C1CCN(C(C(=O)OC)C(C)C)S(=O)(=O)c2ccccc21 (configuration not stated)	.	.	/	.	33	.
COc1cc(/C=N\Nc2nc(-c3ccc(C)cc3)c(NC(C)=O)s2)ccc1O	.	.	/	.	.	105
COc1cc(/C=C(/C#N)c2nc(-c3cc4ccccc4oc3=O)cs2)cc([N+](=O)[O-])c1O	.	.	/	.	.	114
O=C(COc1ccc(/C=N/NC(=O)c2ccccc2)cc1)Nc1ccc([N+](=O)[O-])cc1	.	.	.	.	.	.
C[n+]1nc(Nc2ccccc2)sc1-c1ccc(C(=O)O)cc1	.	.	/	.	.	.
COC(=O)c1ccc(C)c(NS(=O)(=O)c2ccc(OC)cc2)c1	.	.	+	.	.	.
Cc1ccc(NC(=O)CC2SC3=NCCCN3C2=O)c(C)c1 (configuration not stated)	.	.	.	.	.	.
CC1(C)Oc2ccc3ccc(=O)oc3c2-c2cn[nH]c21	.	.	.	75	.	.
Cc1cc(NC(=S)N(CCCN2CCN(C)CC2)Cc2ccco2)ccc1Cl	.	.	+	.	.	.
CCOC(=O)c1c(NC(=O)CSc2nnc(-c3ccc(C)cc3)o2)sc(C(C)=O)c1C	.	.	.	.	.	.
CCN1C/C(=C\c2cccc([N+](=O)[O-])c2)C(=O)/C(=C/c2cccc([N+](=O)[O-])c2)C1	-3.7	.	.	.	39	.
CCCC(C(=O)NC1=NCCS1)c1ccccc1 (configuration not stated)	.	.	.	.	.	.
CC(C)(C)c1cc(NC(=O)COc2ccc(Br)cc2)n(-c2ccccc2)n1	.	.	.	.	.	.
O=C(Nc1cccc(S(=O)(=O)N2CCCCC2)c1)c1c2c(nc3ccccc13)CCN(Cc1ccccc1)C2	.	.	+	.	.	.
COc1ccc(C2(O)CCN(CC(=O)Nc3nccs3)CC2)c(OC)c1	.	.	.	.	.	.

Compound activity: PubChem BioAssay, several laboratories
